≈ marks a conversion by molar mass, not a printed value. Values belong to the compound of their own block, whether it stands above or below them. Calls of active or inactive are those of the source. No cut-off for these calls is given here.
Key:
[1] = molecular target: Mitogen-activated protein kinase 14 (Homo sapiens, UniProt Q16539)
PBMC [2] = assay: Inhibition of LPS-induced TNFalpha biosynthesis in human PBMC; assay type: functional, cell-based
In short: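 PBMCs isolated from human whole blood by Ficoll–Hypaque density gradient centrifugation, resuspended at 5 · 10⁶/mL in RPMI with 10% fetal bovine serum. Cells preincubated with compound (0.2% DMSO) 5 min at RT, then LPS added (200 ng/mL stock), 6 h at 37 °C. Medium TNFα measured by ELISA; IC₅₀ from linear regression. Duplicate typical.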

[3] = molecular target: Tyrosine-protein kinase Lck (Homo sapiens, UniProt P06239); assay: Inhibition of Lck
Mus musculus [4] = assay: Inhibition of LPS-induced TNFalpha production in mouse at 5 mg/kg, po administered 4 hrs before LPS challenge relative to control; assay type: functional
In short: (§1)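 Mice given 5 mg/kg orally, then LPS challenge after a 4 h or 24 h pre-dosing interval. Circulating TNFα reduction reported as percent versus vehicle, mean ± SD, n = 8 animals; Student's t-test.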

Serum = assay: Drug level in LPS challenged mouse serum at 5 mg/kg, po; assay type: ADME, organism-based; design: dose 5 mg/kg, route oral; details: in vivo, read-out: Drug uptake
In short: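 Serum drug concentration in mice measured in the LPS challenge study after 5 mg/kg oral dosing, 4 h or 24 h pre-dosing interval.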

Rattus norvegicus [5] = assay: Inhibition of disease progression in rat adjuvant-induced arthritis model assessed as paw swelling at 1 mg/kg, po qd; assay type: functional, organism-based; design: dose 1 mg/kg
In short: (§2)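 Rat adjuvant-induced arthritis, compound given orally once daily; disease progression read as paw swelling over study days 10–21 versus vehicle; Student's t-test.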

Cytochrome P450 2C19 = Cytochrome P450 2C19 (Homo sapiens, UniProt P33261); assay: Inhibition of CYP2C19; assay type: ADME
Liver = assay: Metabolic stability in mouse liver microsomes; assay type: ADME, Microsome
[6] = Drug level in rat serum at 3 mg/kg after 18 hrs; assay type: ADME, organism-based; design: dose 3 mg/kg; details: read-out: Drug uptake
In short: (§3)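 Terminal serum concentrations in adjuvant-arthritis rats taken 18 h after the final once-daily oral dose.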

Rattus norvegicus [7] = assay: Inhibition of disease progression in rat adjuvant-induced arthritis model assessed as paw swelling at 0.3 mg/kg, po qd; assay type: functional
In short: as §2

[8] = Drug level in rat at 10 mg/kg, po after 24 hrs; assay type: ADME, organism-based; design: dose 10 mg/kg, route oral; details: in vivo, read-out: Drug uptake
In short: (§4)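 Rat pharmacokinetics: iv dose 1 mg/kg and po dose 10 mg/kg, vehicle PEG300, n = 3 animals.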

[9] = Volume of distribution at steady state in rat at 1 mg/kg, iv; assay type: ADME, organism-based; design: dose 1 mg/kg, route intravenous; details: in vivo, read-out: Vdss
In short: as §4

Rattus norvegicus [10] = species on record: Rattus norvegicus; assay: Inhibition of LPS-induced TNFalpha production in Lewis rat by ELISA; assay type: functional
In short: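 Rats dosed orally; two hours later LPS (10 µg, E. coli […]) in 1 mL PBS given IP. Dose–response used to derive oral ED₅₀.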

Rattus norvegicus [11] = assay: Inhibition of disease progression in rat adjuvant-induced arthritis model assessed as paw swelling at 3 mg/kg, po qd; assay type: functional, organism-based; design: dose 3 mg/kg
In short: as §2

[12] = Aqueous solubility at pH 6.5; assay type: physicochemical; details: buffer
Cytochrome P450 1A2 = molecular target: T1, Cytochrome P450 1A2 (Homo sapiens, UniProt P05177); assay: Inhibition of CYP1A2; assay type: ADME
T1 sequence (P05177 whole entry): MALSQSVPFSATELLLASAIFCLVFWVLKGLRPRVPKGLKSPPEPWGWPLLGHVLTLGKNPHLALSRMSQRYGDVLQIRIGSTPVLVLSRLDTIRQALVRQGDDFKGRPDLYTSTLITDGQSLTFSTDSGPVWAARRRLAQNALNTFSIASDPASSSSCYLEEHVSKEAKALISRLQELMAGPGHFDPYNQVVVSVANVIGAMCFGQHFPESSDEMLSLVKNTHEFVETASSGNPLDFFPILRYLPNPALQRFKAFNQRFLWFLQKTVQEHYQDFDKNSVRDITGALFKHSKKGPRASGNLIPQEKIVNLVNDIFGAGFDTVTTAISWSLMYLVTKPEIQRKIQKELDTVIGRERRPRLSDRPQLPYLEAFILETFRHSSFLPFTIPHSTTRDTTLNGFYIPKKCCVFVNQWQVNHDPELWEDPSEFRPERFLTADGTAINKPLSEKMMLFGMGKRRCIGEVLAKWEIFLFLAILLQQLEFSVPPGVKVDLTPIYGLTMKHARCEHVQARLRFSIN

[13] = Clearance in rat at 1 mg/kg, iv; assay type: ADME, organism-based; design: dose 1 mg/kg, route intravenous; details: in vivo
In short: as §4

Cytochrome P450 2D6 = Cytochrome P450 2D6 (Homo sapiens, UniProt P10635); assay: Inhibition of CYP2D6; assay type: ADME
PBMC [14] = assay: Inhibition of LPS-induced IL1-beta production in human PBMC; assay type: functional, cell-based
Cytochrome P450 2C9 = Cytochrome P450 2C9 (Homo sapiens, UniProt P11712); assay: Inhibition of CYP2C9; assay type: ADME
[15] = Permeability across human Caco-2 cells; assay type: ADME, cell-based; details: read-out: permeability
[16] = AUC (0 to 24hrs) in rat at 10 mg/kg, po; assay type: ADME, organism-based; design: time < 24 hr, dose 10 mg/kg, route oral; details: plasma
Blood [17] = assay: Inhibition of LPS-induced TNFalpha production in human whole blood; assay type: functional, tissue-based
[18] = Protein binding in human; assay type: ADME, organism-based; details: in vivo, read-out: PB (converted)
[19] = Oral bioavailability in rat at 10 mg/kg; assay type: ADME, organism-based; details: in vivo
In short: as §4

Blood [20] = assay: Inhibition of LPS-induced IL1-beta production in human whole blood; assay type: functional, tissue-based
Mus musculus [21] = assay: Inhibition of LPS-induced TNFalpha production in mouse at 5 mg/kg, po administered 24 hrs before LPS challenge relative to control
[22] = Half life in rat at 1 mg/kg, iv; assay type: ADME, organism-based; design: dose 1 mg/kg, route intravenous; details: in vivo
In short: as §4

Liver microsomes [23] = assay: Metabolic stability in rat liver microsomes; assay type: ADME, Microsome
Cytochrome P450 3A4 = Cytochrome P450 3A4 (Homo sapiens, UniProt P08684); assay: Inhibition of CYP3A4; assay type: ADME
[24] = Drug level in rat serum at 1 mg/kg after 18 hrs; assay type: ADME, organism-based; design: dose 1 mg/kg; details: read-out: Drug uptake
In short: as §3

[25] = Cmax in rat at 10 mg/kg, po; assay type: ADME, organism-based; design: dose 10 mg/kg, route oral; details: in vivo
In short: as §4

Liver microsomes [26] = assay: Metabolic stability in human liver microsomes; assay type: ADME, Microsome
hERG (KCNH2) = hERG (KCNH2) (Homo sapiens, UniProt Q12809); assay: Inhibition of human ERG at 30 uM by patch clamp assay
Mus musculus [27] = assay: Inhibition of LPS-induced TNFalpha production in mouse at 5 mg/kg, po administered 24 hrs before LPS challenge relative to control; assay type: functional, organism-based; design: dose 5 mg/kg
In short: as §1

Tyrosine-protein kinase Lck, sequence (P06239 whole entry): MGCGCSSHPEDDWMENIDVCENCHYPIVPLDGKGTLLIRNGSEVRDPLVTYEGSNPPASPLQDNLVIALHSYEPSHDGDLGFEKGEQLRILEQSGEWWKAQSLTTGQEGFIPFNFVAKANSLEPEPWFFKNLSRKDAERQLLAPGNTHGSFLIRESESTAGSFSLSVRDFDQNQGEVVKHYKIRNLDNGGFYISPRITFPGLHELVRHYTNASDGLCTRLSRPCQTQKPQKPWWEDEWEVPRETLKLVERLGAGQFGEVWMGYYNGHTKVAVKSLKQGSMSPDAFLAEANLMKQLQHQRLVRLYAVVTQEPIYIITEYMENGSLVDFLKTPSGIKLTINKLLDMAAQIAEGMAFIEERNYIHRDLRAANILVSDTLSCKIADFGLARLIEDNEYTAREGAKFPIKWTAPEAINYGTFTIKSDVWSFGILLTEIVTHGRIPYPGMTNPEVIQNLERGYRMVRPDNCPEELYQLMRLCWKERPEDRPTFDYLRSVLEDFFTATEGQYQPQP
Mitogen-activated protein kinase 14, sequence (Q16539 whole entry): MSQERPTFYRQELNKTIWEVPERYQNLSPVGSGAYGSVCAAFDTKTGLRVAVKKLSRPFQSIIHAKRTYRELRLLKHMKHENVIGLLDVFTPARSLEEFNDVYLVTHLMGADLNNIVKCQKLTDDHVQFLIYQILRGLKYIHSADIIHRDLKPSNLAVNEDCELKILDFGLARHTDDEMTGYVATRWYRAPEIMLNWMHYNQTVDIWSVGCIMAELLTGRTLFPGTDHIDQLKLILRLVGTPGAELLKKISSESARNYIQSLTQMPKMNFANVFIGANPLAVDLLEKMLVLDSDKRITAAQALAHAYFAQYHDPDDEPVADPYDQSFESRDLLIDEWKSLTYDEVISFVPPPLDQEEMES
Cytochrome P450 3A4, sequence (P08684 whole entry): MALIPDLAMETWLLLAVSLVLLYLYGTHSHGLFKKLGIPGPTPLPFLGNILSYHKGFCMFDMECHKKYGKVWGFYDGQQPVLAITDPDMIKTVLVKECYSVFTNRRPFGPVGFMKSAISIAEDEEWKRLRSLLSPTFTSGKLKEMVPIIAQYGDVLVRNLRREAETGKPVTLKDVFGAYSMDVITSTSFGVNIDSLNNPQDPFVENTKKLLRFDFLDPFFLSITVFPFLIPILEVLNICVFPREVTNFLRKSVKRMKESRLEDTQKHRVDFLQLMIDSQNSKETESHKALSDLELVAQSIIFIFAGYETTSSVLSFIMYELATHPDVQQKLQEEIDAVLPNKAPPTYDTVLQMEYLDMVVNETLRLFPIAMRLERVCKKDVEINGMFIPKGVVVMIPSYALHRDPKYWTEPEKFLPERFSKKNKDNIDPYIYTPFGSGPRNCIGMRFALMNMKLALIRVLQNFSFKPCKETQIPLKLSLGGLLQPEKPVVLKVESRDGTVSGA
Cytochrome P450 2C19, sequence (P33261 whole entry): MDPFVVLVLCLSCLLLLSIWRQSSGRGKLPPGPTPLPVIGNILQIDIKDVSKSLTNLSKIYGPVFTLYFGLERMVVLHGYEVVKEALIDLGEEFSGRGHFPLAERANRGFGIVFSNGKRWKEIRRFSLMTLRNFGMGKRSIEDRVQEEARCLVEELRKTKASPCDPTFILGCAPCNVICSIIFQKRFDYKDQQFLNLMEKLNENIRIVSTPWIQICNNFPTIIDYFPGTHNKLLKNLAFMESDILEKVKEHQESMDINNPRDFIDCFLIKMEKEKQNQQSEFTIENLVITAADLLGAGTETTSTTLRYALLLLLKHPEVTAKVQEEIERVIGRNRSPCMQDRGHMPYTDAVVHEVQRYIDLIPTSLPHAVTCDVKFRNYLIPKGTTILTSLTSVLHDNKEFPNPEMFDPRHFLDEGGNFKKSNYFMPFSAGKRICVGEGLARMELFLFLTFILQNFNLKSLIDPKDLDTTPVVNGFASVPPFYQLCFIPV
Cytochrome P450 2D6, sequence (P10635 whole entry): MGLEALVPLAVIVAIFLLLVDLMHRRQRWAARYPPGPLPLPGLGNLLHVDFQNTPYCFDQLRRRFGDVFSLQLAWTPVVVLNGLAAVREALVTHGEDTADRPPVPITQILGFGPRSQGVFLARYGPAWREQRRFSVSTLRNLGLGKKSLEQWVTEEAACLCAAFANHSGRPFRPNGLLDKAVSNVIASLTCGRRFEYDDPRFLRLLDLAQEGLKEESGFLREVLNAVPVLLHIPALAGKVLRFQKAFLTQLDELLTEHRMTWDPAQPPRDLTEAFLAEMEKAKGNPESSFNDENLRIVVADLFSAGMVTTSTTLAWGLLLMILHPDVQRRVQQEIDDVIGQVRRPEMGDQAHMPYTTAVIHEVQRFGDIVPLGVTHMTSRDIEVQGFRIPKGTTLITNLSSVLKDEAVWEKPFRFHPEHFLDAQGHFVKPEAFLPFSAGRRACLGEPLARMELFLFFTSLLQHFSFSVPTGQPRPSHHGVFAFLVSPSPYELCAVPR
hERG (KCNH2), sequence (Q12809 whole entry): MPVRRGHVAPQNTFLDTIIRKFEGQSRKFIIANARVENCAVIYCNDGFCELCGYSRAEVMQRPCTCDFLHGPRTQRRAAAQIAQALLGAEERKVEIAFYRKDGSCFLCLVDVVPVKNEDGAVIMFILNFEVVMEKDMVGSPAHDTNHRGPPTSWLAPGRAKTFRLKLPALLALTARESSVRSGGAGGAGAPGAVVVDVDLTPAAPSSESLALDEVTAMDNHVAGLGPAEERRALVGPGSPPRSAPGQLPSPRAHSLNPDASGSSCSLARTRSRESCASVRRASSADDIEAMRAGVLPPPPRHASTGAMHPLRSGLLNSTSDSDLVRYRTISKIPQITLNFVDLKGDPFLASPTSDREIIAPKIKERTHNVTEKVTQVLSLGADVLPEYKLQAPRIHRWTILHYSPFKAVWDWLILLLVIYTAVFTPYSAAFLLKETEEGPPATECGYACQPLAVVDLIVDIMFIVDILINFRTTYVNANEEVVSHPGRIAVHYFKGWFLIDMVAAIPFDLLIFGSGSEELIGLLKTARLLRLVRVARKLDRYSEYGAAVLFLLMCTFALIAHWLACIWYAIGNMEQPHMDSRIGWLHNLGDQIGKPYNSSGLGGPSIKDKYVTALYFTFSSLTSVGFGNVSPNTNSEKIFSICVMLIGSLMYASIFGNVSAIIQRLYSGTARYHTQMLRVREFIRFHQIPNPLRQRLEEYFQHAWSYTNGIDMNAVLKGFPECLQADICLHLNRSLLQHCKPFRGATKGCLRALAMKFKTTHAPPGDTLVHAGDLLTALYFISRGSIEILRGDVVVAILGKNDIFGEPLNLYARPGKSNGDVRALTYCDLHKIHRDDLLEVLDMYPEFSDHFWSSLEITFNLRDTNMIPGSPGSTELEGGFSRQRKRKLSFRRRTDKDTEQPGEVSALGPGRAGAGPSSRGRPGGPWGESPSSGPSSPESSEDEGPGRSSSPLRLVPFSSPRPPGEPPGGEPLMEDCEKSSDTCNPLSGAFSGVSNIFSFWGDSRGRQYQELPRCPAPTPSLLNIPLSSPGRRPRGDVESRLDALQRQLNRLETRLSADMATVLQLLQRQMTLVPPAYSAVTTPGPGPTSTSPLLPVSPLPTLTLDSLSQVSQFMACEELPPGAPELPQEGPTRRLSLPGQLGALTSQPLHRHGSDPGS
Cytochrome P450 2C9, sequence (P11712 whole entry): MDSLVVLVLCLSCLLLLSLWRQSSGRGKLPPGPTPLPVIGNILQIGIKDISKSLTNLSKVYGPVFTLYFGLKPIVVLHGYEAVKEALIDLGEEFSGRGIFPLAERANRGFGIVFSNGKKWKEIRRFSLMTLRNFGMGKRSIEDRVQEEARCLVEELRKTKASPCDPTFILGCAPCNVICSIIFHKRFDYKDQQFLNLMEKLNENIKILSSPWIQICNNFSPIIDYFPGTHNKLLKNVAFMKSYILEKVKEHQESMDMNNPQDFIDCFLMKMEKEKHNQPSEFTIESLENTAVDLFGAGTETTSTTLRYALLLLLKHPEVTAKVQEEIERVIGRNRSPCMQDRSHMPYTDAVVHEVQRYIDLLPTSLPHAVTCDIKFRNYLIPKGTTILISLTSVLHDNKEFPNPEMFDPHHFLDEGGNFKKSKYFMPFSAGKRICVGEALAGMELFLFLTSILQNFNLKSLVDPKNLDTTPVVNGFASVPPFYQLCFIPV

IC50 [1]: 130 nM
SMILES: CCCNc1nc(C)c(C(=O)Nc2cc(C(=O)NCC)ccc2C)s1

SMILES: Cc1cccc(Cl)c1NC(=O)c1cnc(NC2CC2)s1
IC50 (PBMC [2]): 1500 nM | IC50 [1]: 39 nM | IC50 [3]: 0.14 µM

IC50 [1]: 160 nM
SMILES: CCCNc1nc2c(s1)C(=O)N(c1cc(C(=O)NCC)ccc1C)C2

IC50 [1]: 5.4 nM | IC50 [3]: 5.8 µM
SMILES: Cc1ccc(C(=O)Nc2ccnn2C)cc1NC(=O)c1cnc(NC(C)C)s1
IC50 (PBMC [2]): 6.4 nM

IC50 [1]: 330 nM
SMILES: CCNC(=O)c1ccc(C)c(NC(=O)c2sc(NCC)nc2C)c1

IC50 [1]: 4.1 nM
SMILES: CCCNc1ncc(C(=O)Nc2cc(C(N)=O)ccc2C)s1
IC50 (PBMC [2]): 23 nM

IC50 [1]: 3.4 nM | IC50 [3]: > 50 µM | concentration (Serum): 330 nM
SMILES: CCNC(=O)c1ccc(C)c(NC(=O)c2cnc(NC(C)C)s2)c1
IC50 (PBMC [2]): 11 nM | inhibition in vivo at 5 mg/kg (Mus musculus [4]): 68%

SMILES: Cc1ccc(C(=O)Nc2ccon2)cc1NC(=O)c1cnc(NC(C)C)s1
IC50 (PBMC [2]): 1 nM

IC50 [1]: 22 nM
SMILES: CNC(=O)c1ccc(C)c(NC(=O)c2cnc(NCCOC)s2)c1
IC50 (PBMC [2]): > 250 nM

IC50 [1]: 13 nM
SMILES: Cc1cccc(Cl)c1NC(=O)c1cnc(NC(C)C)s1
IC50 (PBMC [2]): 160 nM

Activity (Cytochrome P450 2C19): > 40 µM | Stability (Liver): 0 nmol/min/mg | concentration at 18 h [6]: 16 nM | concentration at 24 h [8]: 7.6 nM | Vd [9]: 1.8 L/kg | solubility [12]: 22 µg/mL (≈ 63.5 µM) | Activity (Cytochrome P450 1A2): > 40 µM | clearance [13]: 14.1 mL/min/kg | Activity (Cytochrome P450 2D6): > 40 µM | Activity (Cytochrome P450 2C9): > 40 µM | Papp [15]: 8.3 ×10⁻⁶ cm/s | AUC(0-t) at 24 h [16]: 25 µM·h | IC50 (Blood [17]): 54 nM | fraction unbound [18]: 0.18 | bioavailability [19]: 75% | IC50 (Blood [20]): 600 nM | half-life [22]: 108 min | Stability (Liver microsomes [23]): 0 nmol/min/mg | Activity (Cytochrome P450 3A4): > 40 µM | concentration at 18 h [24]: 8.1 nM | Cmax [25]: 8.7 µM | IC50 [3]: 22 µM | Stability (Liver microsomes [26]): 0 nmol/min/mg
SMILES: CC[C@@H](C)Nc1ncc(C(=O)Nc2cc(C(=O)NC)ccc2C)s1
Activity (Rattus norvegicus [5]): Active | IC50 (PBMC [2]): 2.9 nM | inhibition in vivo at 0.3 mg/kg (Rattus norvegicus [7]): 46% | ED50 (Rattus norvegicus [10]): 2 mg/kg | Activity (Rattus norvegicus [11]): Active | IC50 (PBMC [14]): 99 nM | inhibition in vivo at 5 mg/kg (Mus musculus [21]): 46% | inhibition at 30 µM (hERG (KCNH2)): 7%

IC50 [1]: 34 nM
SMILES: CCNC(=O)c1ccc(C)c(N2Cc3nc(NC(C)C)sc3C2=O)c1
IC50 (PBMC [2]): > 250 nM

IC50 [3]: > 50 µM | concentration (Serum): 250 nM
SMILES: CC[C@H](C)Nc1ncc(C(=O)Nc2cc(C(=O)NC)ccc2C)s1
IC50 (PBMC [2]): 4.1 nM | inhibition in vivo at 5 mg/kg (Mus musculus [4]): 69%

IC50 [1]: 28 nM
SMILES: CCCNc1ncc(C(=O)Nc2c(C)cccc2Cl)s1
IC50 (PBMC [2]): > 2000 nM

IC50 [1]: 2 nM | IC50 [3]: 1.9 µM
SMILES: CCCNc1ncc(C(=O)Nc2cc(C(=O)NCC)ccc2C)s1
IC50 (PBMC [2]): 2.7 nM | Activity (Mus musculus [27]): inactive

IC50 [1]: 110 nM
SMILES: CNC(=O)c1ccc(C)c(N2Cc3nc(NC4CCCC4)sc3C2=O)c1

IC50 [1]: 110 nM
SMILES: CNC(=O)c1ccc(C)c(N2Cc3nc(NC(C)C)sc3C2=O)c1

IC50 [1]: 140 nM
SMILES: CCNc1ncc(C(=O)Nc2c(C)cccc2Cl)s1

IC50 [1]: 3.5 nM | IC50 [3]: > 50 µM | concentration (Serum): 400 nM
SMILES: CNC(=O)c1ccc(C)c(NC(=O)c2cnc(NC(C)C)s2)c1
IC50 (PBMC [2]): 8.7 nM | inhibition in vivo at 5 mg/kg (Mus musculus [4]): 62% | Activity (Mus musculus [27]): inactive

IC50 [1]: 36 nM | IC50 [3]: 3.31 µM
SMILES: Cc1cccc(Cl)c1NC(=O)c1cnc(NC2CCC2)s1

IC50 [1]: 4.5 nM | IC50 [3]: 4.8 µM
SMILES: CCCNc1ncc(C(=O)Nc2cc(C(=O)NC)ccc2C)s1
IC50 (PBMC [2]): 42 nM

IC50 [1]: 3.2 nM | IC50 [3]: > 50 µM
SMILES: Cc1ccc(C(N)=O)cc1NC(=O)c1cnc(NC(C)C)s1
IC50 (PBMC [2]): 35 nM

IC50 [1]: 62 nM
SMILES: Cc1cccc(Cl)c1NC(=O)c1cnc(Nc2ccccc2)s1

IC50 [1]: 4.2 nM
SMILES: Cc1ccc(C(=O)Nc2ccn[nH]2)cc1NC(=O)c1cnc(NC(C)C)s1
IC50 (PBMC [2]): 7.9 nM

IC50 [1]: 270 nM
SMILES: CCCNc1nc2c(s1)C(=O)N(c1cc(C(=O)NC)ccc1C)C2
